ChEMBL document CHEMBL1649354, “Bioactivity-guided isolation of GABA(A) receptor modulating constituents from the rhizomes of Actaea racemosa” (J Nat Prod, 2010)

Columns and labels:
Assay type in all cases: cell-based
[1] = tested on: Oocyte; test: Allosteric modulation of alpha1beta2gamma2S GABAA receptor expressed in Xenopus laevis oocytes assessed as stimulation of GABA-induced chloride current at 100 uM by electrophysiology
How it was run: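 Two-microelectrode voltage clamp; GABA at EC3-10 (eliciting 3–10% of maximal current, determined at the start of each experiment). Test material applied for 1 min equilibration before GABA, then co-applied. Stimulation calculated as (I(GABA+Comp)/IGABA) − 1 at 100 µM, reported as %. Mean ± SE, n = 4–7 oocytes, at least two oocyte batches; oocytes with currents >3 µA discarded.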

[2] = (§1) Allosteric modulation of alpha1beta2gamma2S GABAA receptor expressed in Xenopus laevis oocytes assessed as stimulation of GABA-induced chloride current by electrophysiology; conditions: Oocyte
How it was run: (§2)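 Two-microelectrode voltage clamp of oocytes. GABA applied at EC3-10 (3-10% of maximal current), set at the start of each experiment. Compound pre-applied for 1 min before GABA. Enhancement taken as (I(GABA+Comp)/IGABA) - 1. Concentration-response data fitted to 1/[1 + (EC50/[Comp])nH]. Mean ± SE from ≥4 oocytes and ≥2 oocyte batches.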

[3] = tested on: Oocyte; test: as §1; how it was run: as §2
[4] = tested on: Oocyte; test: Allosteric modulation of alpha1beta2gamma2S GABAA receptor expressed in Xenopus laevis oocytes assessed as stimulation of GABA-induced chloride current at 300 uM by electrophysiology; how it was run: as §2

Structure (SMILES) | Activity [1] [%] | EC50 [2] [µM] | Activity [3] | Activity [4] [%]
CC(=O)O[C@H](C[C@@H](C)[C@H]1C(=O)[C@H](O)[C@@]2(C)[C@@H]3CC[C@H]4C(C)(C)[C@@H](O)CC[C@@]45C[C@@]35CC[C@]12C)[C@H]1OC1(C)C | 64 |  |  | 
CC(=O)O[C@@H]1C[C@@]23C[C@@]24CC[C@H](O[C@@H]2OC[C@@H](O)[C@H](O)[C@H]2O)C(C)(C)[C@@H]4CC[C@H]3[C@]2(C)C[C@@H]3O[C@]4(C[C@@H](C)[C@@H]3[C@@]12C)O[C@H](O)[C@@]1(C)O[C@@H]41 [ACTEIN] | 305 | 36 | Dose-dependent effect | 378
C[C@@H]1C[C@@H]2O[C@@]3(O[C@@H]2C(C)(C)O)[C@H](O)[C@@]2(C)[C@@H]4CC[C@H]5C(C)(C)[C@@H](O)CC[C@@]56C[C@@]46CC[C@]2(C)[C@@H]13 | 104 |  |  | 
CC(=O)O[C@@H]1C[C@@]23C[C@@]24CC[C@H](O)C(C)(C)[C@@H]4CC[C@H]3[C@]2(C)C[C@@H]3O[C@]4(C[C@@H](C)[C@@H]3[C@@]12C)O[C@H](O)[C@@]1(C)O[C@H]41 | 126 |  |  | 
C[C@@H]1C[C@@H]2O[C@@]3(O[C@@H]2C(C)(C)O)[C@H](O)[C@@]2(C)[C@@H]4CC[C@H]5C(C)(C)[C@@H](O[C@@H]6OC[C@@H](O)[C@H](O)[C@H]6O)CC[C@@]56C[C@@]46CC[C@]2(C)[C@@H]13 | 189 | 28 | Dose-dependent effect | 256
CC(=O)OC(C)(C)[C@H]1O[C@@]23O[C@H]1C[C@@H](C)[C@@H]2[C@@]1(C)CC[C@@]24C[C@@]25CC[C@H](O[C@@H]2OC[C@H](O)[C@H](O)[C@H]2O)C(C)(C)[C@@H]5CC[C@H]4[C@]1(C)[C@H]3O | 271 | 26 | Dose-dependent effect | 289
CC(=O)O[C@H](C[C@@H](C)[C@H]1C(=O)[C@H](O)[C@@]2(C)[C@@H]3CC[C@H]4C(C)(C)[C@@H](O[C@@H]5OC[C@@H](O)[C@H](O)[C@H]5O)CC[C@@]45C[C@@]35CC[C@]12C)[C@H]1OC1(C)C | 1690 | 27 | Dose-dependent effect | 1950
